Laboratory results: ChEMBL document CHEMBL1649302, “New small-molecule inhibitor class targeting human immunodeficiency virus type 1 virion maturation” (Antimicrob Agents Chemother, 2009)
Activity calls are given as the source filed them. No cut-off for these calls is given here.

How the values were obtained:
[1] = Therapeutic index, ratio of CC50 for human PBMC to EC50 for HIV1 93TH074 infected in human PBMC; details: read-out: TI
Outline: (§1)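 Frozen PHA-stimulated (1.5 μg/ml, 3 days) buffy-coat PBMCs pooled from three or four seronegative donors. Infected with a TCID50-based virus input per 10⁶ cells for 1 h at 37°C, then pelleted and resuspended in 10 ng/ml IL-2. Plated at 4 × 10⁵ cells/ml on compound dilutions for 7 days at 37°C. Supernatant RT measured by Quan-T-RT. TI is mean CC50 divided by mean EC50.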

[2] = test system: Human immunodeficiency virus 1; test: Antiviral activity against HIV1 harboring capsid I201V mutant protein assessed as inhibition of virion maturation-associated CA/SP1 processing; format: functional, organism-based
Outline: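 HEK 293 cells were transfected with pNL4-3 CAI201V, pNL4-3 or mock, with or without compound at various concentrations, and supernatants collected 72 h later. Supernatants were clarified at 200 × g, and virions pelleted through a 20% sucrose–PBS cushion (20,000 × g, 3 h, 4°C) and lysed. Proteins were run on 4–12% Bis-Tris/MOPS gels and immunoblotted with anti-p24 (1:1,000) to detect CA/SP1 p25 versus p24.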

[3] = test system: Human immunodeficiency virus 1; test: Antiviral activity HIV1 92BR017 infected in human PBMC after 7 days by scintillation counting; format: functional, organism-based; details: Human immunodeficiency virus 1, 92BR017, 168 h
Outline: (§2)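 PBMCs came from buffy coats pooled from 3–4 seronegative donors, were PHA-stimulated (1.5 μg/ml, 3 days) and frozen. Thawed cells were infected 1 h at 37°C with virus input set by TCID50, then pelleted and resuspended in IL-2 (10 ng/ml). They were plated at 4 × 10⁵ cells/ml onto compounds for 7 days at 37°C. Supernatant RT activity was measured by Quan-T-RT scintillation assay.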

[4] = Therapeutic index, ratio of CC50 for human PBMC to EC50 for HIV1 91US056 infected in human PBMC; details: read-out: TI
Outline: (§3)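 TI was the mean PBMC CC50 divided by the mean EC50 from the 7-day PBMC reverse transcriptase assay.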

[5] = test system: Human immunodeficiency virus 1; test: Antiviral activity HIV1 ROJO infected in human PBMC after 7 days by scintillation counting; format: functional, organism-based; details: Human immunodeficiency virus 1, ROJO, 168 h
Outline: (§4)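 Fresh PBMCs from HIV/HBV-seronegative donors were PHA-stimulated (4 μg/ml, 48–72 h) and kept with IL-2 (20 U/ml), with at least two donors pooled. Cells were seeded at 5 × 10⁴/well and infected (final MOI ≅0.1) with nine compound concentrations in triplicate wells. After 7 days, reverse transcriptase activity was measured in cell-free supernatant.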

[6] = test system: Human immunodeficiency virus 1; test: Antiviral activity HIV1 NL4-3 infected in human PBMC after 7 days by scintillation counting; format: functional, organism-based; details: Human immunodeficiency virus 1, NL4-3, 168 h; outline: as §2
[7] = test system: Human immunodeficiency virus 1; test: Antiviral activity HIV1 93BR021 infected in human PBMC after 7 days by scintillation counting; format: functional, organism-based; details: Human immunodeficiency virus 1, 93BR021, 168 h; outline: as §4
[8] = Therapeutic index, ratio of CC50 for human PBMC to EC50 for HIV1 92HT594 infected in human PBMC; details: read-out: TI; outline: as §1
[9] = Therapeutic index, ratio of CC50 for human PBMC to EC50 for HIV1 92HT599 infected in human PBMC; details: read-out: TI; outline: as §1
[10] = Therapeutic index, ratio of CC50 for human PBMC to EC50 for HIV1 3B infected in human PBMC; details: read-out: TI; outline: as §3
[11] = Therapeutic index, ratio of CC50 for human PBMC to EC50 for HIV1 CMU06 infected in human PBMC; details: read-out: TI; outline: as §1
[12] = test system: Human immunodeficiency virus 1; test: Antiviral activity HIV1 92US660 infected in human PBMC after 7 days by scintillation counting; format: functional, organism-based; details: Human immunodeficiency virus 1, 92US660, 168 h; outline: as §4
[13] = Cytotoxicity against human MT2 cells after 6 days by XTT assay; format: cell-based
Outline: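 Uninfected cells were incubated with half-log compound dilutions for 6 days, then given XTT/PMS for 4 h and read at 450 nm. CC50 was the concentration reducing formazan to 50% of uninfected, compound-free cells. Values are means ± SD from 3–5 experiments or individual values.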

[14] = Therapeutic index, ratio of CC50 for human PBMC to EC50 for HIV1 92BR026 infected in human PBMC; details: read-out: TI
[15] = test system: Human immunodeficiency virus 1; test: Antiviral activity HIV1 92BR004 infected in human PBMC after 7 days by scintillation counting; format: functional, organism-based; details: Human immunodeficiency virus 1, 92BR004, 168 h; outline: as §2
[16] = test system: Human immunodeficiency virus 1; test: Antiviral activity against HIV1 92HT594 infected in human MT2 cells assessed as inhibition of viral p24 antigen production after 5 days; format: functional, organism-based; details: Human immunodeficiency virus 1, 92HT594, MT2, 120 h
Outline: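 PM1 cells (NL4-3, Ba-L) or MT-2 cells (92HT594, 92HT599) were infected at MOI 0.16 for 2 h and washed. They were plated at 1 × 10⁴ cells/well (2 × 10⁵/ml) onto half-log compound dilutions. Supernatant p24 was quantified by ELISA at day 5. EC50 was the concentration giving a 50% decrease versus infected, compound-free cells.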

[17] = Therapeutic index, ratio of CC50 for human PBMC to EC50 for HIV1 92BR004 infected in human PBMC; details: read-out: TI; outline: as §3
[18] = Therapeutic index, ratio of CC50 for human PM1 cells to EC50 for HIV1 Ba-L infected in human PM1 cells; format: cell-based; details: read-out: TI
Outline: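 PM1 cells infected at MOI 0.16 for 2 h, washed, then seeded at 1 × 10⁴ cells/well on half-log compound dilutions. After 5 days, supernatant p24 antigen was quantified by ELISA kit. EC50 is the concentration halving p24 versus infected untreated cells. CC50 was measured in PM1 cells by XTT formazan at 450 nm. TI is CC50 divided by EC50.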

[19] = test system: Human immunodeficiency virus 1; test: Antiviral activity HIV1 92TH014 infected in human PBMC after 7 days by scintillation counting; format: functional, organism-based; details: Human immunodeficiency virus 1, 92TH014, 168 h; outline: as §4
[20] = Therapeutic index, ratio of CC50 for human PBMC to EC50 for HIV1 NL4-3 infected in human PBMC; details: read-out: TI; outline: as §1
[21] = test system: Human immunodeficiency virus 1; test: Antiviral activity HIV1 93BR023 infected in human PBMC after 7 days by scintillation counting; format: functional, organism-based; details: Human immunodeficiency virus 1, 93BR023, 168 h; outline: as §4
[22] = Therapeutic index, ratio of CC50 for human PBMC to EC50 for HIV1 92RW009 infected in human PBMC; details: read-out: TI; outline: as §1
[23] = test system: Human immunodeficiency virus 1; test: Antiviral activity HIV1 98IN022 infected in human PBMC after 7 days by scintillation counting; format: functional, organism-based; details: Human immunodeficiency virus 1, 98IN022, 168 h; outline: as §2
[24] = test system: Human immunodeficiency virus 1; test: Antiviral activity HIV1 92HT596 infected in human PBMC after 7 days by scintillation counting; format: functional, organism-based; details: Human immunodeficiency virus 1, 92HT596, 168 h; outline: as §2
[25] = Therapeutic index, ratio of CC50 for human PBMC to EC50 for HIV1 92BR030 infected in human PBMC; details: read-out: TI
Outline: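 PHA-stimulated (4 μg/ml, 48 to 72 h) PBMCs pooled from at least two seronegative donors, kept with 20 U/ml IL-2, plated at 5 × 10⁴ cells/well. Infected with clinical isolate (final MOI ≅0.1) alongside nine compound concentrations in triplicate wells, 7 days. Supernatant reverse transcriptase activity measured. TI is mean PBMC CC50 divided by mean EC50.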

With CC(C)(C)c1ccc(C(Cn2cccc(C(F)(F)F)c2=O)NC2Cc3ccccc3C2)cc1 (stereo not given) the selectivity ratio [1] was 142, the inhibition [2] was “inactive” and the EC50 [3] was 120 nM. For the same compound, the selectivity ratio [4] was less than 1, the EC50 [5] was greater than 17000 nM and the EC50 [6] was 110 nM. For the same compound, the EC50 [7] was 40 nM, the selectivity ratio [8] was 15 and the selectivity ratio [9] was 12. The selectivity ratio [10] was 53, the selectivity ratio [11] was 14 and the EC50 [12] was 12000 nM. For the same compound, the CC50 at 144 h [13] was 15000 nM, the selectivity ratio [14] was less than 1 and the EC50 [15] was 330 nM. The EC50 [16] was 240 nM, the selectivity ratio [17] was 52 and the selectivity ratio [18] was 4. It also gave an EC50 [19] greater than 17000 nM, a selectivity ratio [20] of 155 and an EC50 [21] greater than 17000 nM. For the same compound, the selectivity ratio [22] was 12, the EC50 [23] was 1300 nM and the EC50 [24] was 320 nM. It also gave a selectivity ratio [25] of less than 1.
